ChEMBL document CHEMBL5390295, “Isolinderalactone Ameliorates the Pathology of Alzheimer's Disease by Inhibiting the JNK Signaling Pathway” (2023)
The source made the active and inactive calls. No cut-off for these calls is given here.

Key:
PC-12 [1] = assay: Neuroprotective activity against Abeta1-42 induced rat PC12 cells assessed as effect on Bcl2/Bax ratio level at 1.25 uM preincubated for 0.5 hrs followed by Abeta1-42 induction and measured after 24 hrs by Western blot analysis; type: functional, cell-based; details: time 24.5 hrs
In short: (§1)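 Aβ1–42 challenge in PC12 cells was 10 μM for 24 h after 3 h pretreatment at 10 μM. SP600125 (1.25 μM) was added 0.5 h before pretreatment where used. Cells were lysed in RIPA and protein measured by BCA. Blotting used PVDF transfer, 5% BSA/TBST block for 2 h, primaries 1:1000 overnight at 4 °C, and HRP secondary for 2 h. Bcl-2/Bax ratio and band intensities were quantified.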

PC-12 [2] = assay: Neuroprotective activity against Abeta1-42 induced rat PC12 cells assessed as effect on cleaved caspase-3 protein level at 1.25 uM preincubated for 0.5 hrs followed by Abeta1-42 induction and measured after 24 hrs by Western blot analysis; type: functional, cell-based; details: time 24.5 hrs; in short: as §1
Mus musculus [3] = assay: Neuroprotective activity in APP/PS1 dE9 double transgenic mouse model assessed as improvement in spatial memory at 5 mg/kg, ip administered once daily for 30 consecutive days […] by morris water maze test; type: functional, organism-based; details: time 30.0 day
In short: (§2)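 Female APP/PS1 mice, 10 months old, about 30 g, 10 per group. Dosing was intraperitoneal in 1× PBS, once daily for one month (1 or 10 mg/kg test; 5 mg/kg donepezil). WT and untreated APP/PS1 controls got PBS. Morris water maze: training days 1–4, averaged escape latency. Day-5 probe trial ran 60 s with the platform removed, recording platform crossings and time per quadrant. Mean ± SEM.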

Mus musculus [4] = assay: Anti-alzheimer activity against APP/PS1 dE9 double transgenic mouse model assessed as increase in platform crossings at 5 mg/kg, ip administered once daily for 30 consecutive days […] by morris water maze test; type: functional, organism-based; details: time 30.0 day; in short: as §2
Mus musculus [5] = assay: Anti-alzheimer activity in hippocampus of APP/PS1 dE9 double transgenic mouse model assessed as decrease in MDA level at 5 mg/kg, ip administered once daily for 30 consecutive days […]; type: functional, organism-based; details: time 30.0 day
In short: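 Hippocampal tissue from dosed APP/PS1 mice was lysed in RIPA. SOD activity was read by WST-8/xanthine oxidase formazan kit assay and MDA by lipid peroxidation kit, with absorbance on a microplate reader.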

Mus musculus [6] = assay: Anti-alzheimer activity against APP/PS1 dE9 double transgenic mouse model assessed as increase in time spent in the target quadrant at 5 mg/kg, ip administered once daily for 30 consecutive days measured on day 5 by morris water maze test; type: functional, organism-based; details: time 30.0 day; in short: as §2
Mus musculus [7] = assay: Anti-alzheimer activity against APP/PS1 dE9 double transgenic mouse model assessed as decrease in escape latency at 5 mg/kg, ip administered once daily for 30 consecutive day measured on day 5 by morris water maze test; type: functional, organism-based; details: time 30.0 day; in short: as §2
Mus musculus [8] = assay: Anti-alzheimer activity in hippocampus of APP/PS1 dE9 double transgenic mouse model assessed as reduction in glial cell aggregation at 5 mg/kg, ip administered once daily for 30 consecutive days by immunofluorescence staining; type: functional, organism-based; details: time 30.0 day
In short: (§3)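 Brains from dosed female APP/PS1 mice (10 months) were fixed in 4% paraformaldehyde at 4 °C for 24–48 h, taken through a sucrose gradient and OCT, and cut into 15 μm sections. Sections were permeabilized with 0.3% Triton X-100, blocked in 10% BSA for 1 h, and incubated with primary antibody overnight at 4 °C (1:200). Secondary was 1:500 for 1 h at 25 °C, with DAPI counterstain and confocal imaging, in triplicate.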

Mus musculus [9] = assay: Anti-alzheimer activity in hippocampus of APP/PS1 dE9 double transgenic mouse model assessed as reduction in amyloid beta plaque deposition at 5 mg/kg, ip administered once daily for 30 consecutive days by immunofluorescence staining; type: functional, organism-based; details: time 30.0 day; in short: as §3
Mus musculus [10] = assay: Anti-alzheimer activity in hippocampus of APP/PS1 dE9 double transgenic mouse model assessed as increase in SOD content at 5 mg/kg, ip administered once daily for 30 consecutive days by immunofluorescence analysis; type: functional, organism-based; details: time 30.0 day

| Structure (SMILES) | Activity (PC-12 [1]) | Activity (PC-12 [2]) | Activity (Mus musculus [3]) | Activity (Mus musculus [4]) | Activity (Mus musculus [5]) | Activity (Mus musculus [6]) | Activity (Mus musculus [7]) | Activity (Mus musculus [8]) | Activity (Mus musculus [9]) | Activity (Mus musculus [10]) |
| --- | --- | --- | --- | --- | --- | --- | --- | --- | --- | --- |
| O=C1c2ccccc2-c2n[nH]c3cccc1c23 | inactive | inactive |  |  |  |  |  |  |  |  |
| COc1cc2c(cc1OC)C(=O)C(CC1CCN(Cc3ccccc3)CC1)C2 (stereo not given) |  |  | Active | Active | Active | Active | Active | Active | Active | Active |
